Tested on: HEK293T G6PC promoter luciferase with RORa, 20 h
Experiment: inhibitors of RORa-driven G6PC promoter, late-stage follow-up, counter-screen for RORA inverse agonist project, cell-based, luminescence, single concentration (AID 463144)
Conditions: at 10 µM; hits give low values
How it was run: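 System: HEK293T cells expressing full-length RORa, SRC-2 coactivator, G6PC-promoter luciferase | Compound dosing: Single nominal dose of 10 µM per compound | Schedule: 20 h compound treatment | Measured by: Reporter luminescence | Read-out basis: Average fold change versus vehicle wells | Benchmarks: DMSO-only vehicle cells as reference | Repeats: n of 6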

For O=S(=O)(Nc1ccc(C(O)(C(F)(F)F)C(F)(F)F)cc1)c1cccs1, the fold change was 0.64.
